Each structure is given as a SMILES string. Calls of active or inactive are those of the source.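 The calls were made as follows: active = inhibition of 30% or more at any tested concentration; inactive = the rest.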

The target of the first test is M1-family alanyl aminopeptidase PfA-M1 [Plasmodium falciparum 3D7]. The experiment in a line: PfM1AAP aminopeptidase inhibitors, dose response, biochemical, QFRET, H-Leu-NHMec substrate (AID 588686). As to conditions: recombinant PfM1AAP, H-Leu-NHMec fluorogenic cleavage. Put shortly:
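Doses: 10-point twofold dilution series from 100 µM, 2% DMSO; test system: recombinant PfM1AAP enzyme; input: PfM1AAP enzyme at 5 µg/mL final; medium: Tris buffer pH 7.5 with 2 mM CoCl2; times: 90 min reaction at room temperature; replicates: each concentration tested in triplicate; measured by: fluorescence at 370/460 nm; reagent: H-Leu-NHMec, 0.1 mM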
As usually defined, the IC50 is the midpoint of a concentration-inhibition curve. `CN(C)c1ccc(CNC(=O)C2CCN(S(=O)(=O)c3ccc(Br)s3)CC2)cc1`: the IC50 was 23.8 µM.
`CC(C)(C)c1ccc(-c2ccc(S(=O)(=O)N3CCC(C(=O)NCc4ccc5c(c4)OCO5)CC3)s2)cc1`: the half-maximal inhibitory concentration (IC50) was 49.9 µM.
On the same count and under the same terms, the result for `O=C(NCc1ccc2c(c1)OCO2)C1CCN(S(=O)(=O)c2ccc(-c3cncc4ccccc34)s2)CC1` reads 11.4 µM.

Still in this test, the particulars now being: recombinant PfM1AAP, H-Leu-NHMec fluorogenic cleavage; at 100 µM (top of the series).
With `O=C(NCc1ccc2c(c1)OCO2)C1CCN(S(=O)(=O)c2ccc(-c3cccc(F)c3)s2)CC1`, the inhibition result is “inactive”.
Same read-out and setting: the result for `CC[C@H](C)[C@H](NC(=O)c1ccc(C(C)(C)C)cc1)C(=O)NCc1ccc(C(F)(F)F)cc1` reads “inactive”.
Regarding `CC[C@H](C)[C@H](NS(=O)(=O)c1ccc(Br)s1)C(=O)NCc1ccc(F)cc1`, the inhibition result is “inactive”.
The same measure, in the same setting: next, `CC[C@H](C)[C@H](NS(=O)(=O)c1ccc(Br)s1)C(=O)O`: “inactive”; `COc1cccc(-c2ccc(S(=O)(=O)N3CCC(C(=O)NCc4ccc5c(c4)OCO5)CC3)s2)c1`: “inactive”.
On the same count and under the same terms, next, `CC[C@H](C)[C@H](NS(=O)(=O)c1cccs1)C(=O)NCc1ccc(F)cc1`: “inactive”.
With `CC[C@H](C)[C@H](NS(=O)(=O)c1ccc(Br)s1)C(=O)NCc1ccc(C(F)(F)F)cc1`, the inhibition result is “inactive”.
Still for that read-out and setting: the result for `CC(=O)Nc1cccc(-c2ccc(S(=O)(=O)N3CCC(C(=O)NCc4ccc5c(c4)OCO5)CC3)s2)c1` reads “inactive”; that for `CC[C@H](C)[C@H](NC(=O)c1ccc([N+](=O)[O-])cc1)C(=O)NCc1ccc(C(F)(F)F)cc1`, “inactive”.
Consider `CC[C@H](C)[C@H](NC(=O)c1ccc([N+](=O)[O-])cc1)C(=O)NCc1ccc(F)cc1`, for which the inhibition result is “inactive”.
For the compound `COc1ccc(-c2ccc(S(=O)(=O)N3CCC(C(=O)NCc4ccc5c(c4)OCO5)CC3)s2)cc1`, the inhibition result was “inactive”.
`CC[C@H](C)[C@H](NC(=O)c1ccc([N+](=O)[O-])cc1)C(=O)NCc1ccccc1`: the inhibition entry was “inactive”.
For the compound `O=C(NCc1ccc2c(c1)OCO2)C1CCN(S(=O)(=O)c2ccc(-c3ccccc3)s2)CC1`, the inhibition entry is “inactive”.

Source of the values: PubChem BioAssay AID588686 (Southern Research Specialized Biocontainment Screening …, 2011).
